The source made the active and inactive calls. The rule behind the calls is not given here.
Tests used:
Liver microsomes = assay: Inhibition of all-trans retinoic acid metabolism in rat liver microsomes; assay type: functional, Microsome
In short: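 Rat liver microsomes incubated with [11,12-3H]-atRA (diluted in unlabeled atRA), inhibitor in acetonitrile, NADPH and 50 mM phosphate buffer pH 7.4, duplicate tubes, 30 min at 37 °C with shaking. Extract evaporated and metabolites resolved by C18 radio-HPLC (acetonitrile/1% ammonium acetate/acetic acid 75:25:0.1). IC50 is the average of two experiments.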

Cytochrome P450 26A1 = biological target: T1, Cytochrome P450 26A1 (Homo sapiens, UniProt O43174); assay: Inhibition of CYP26A1 in human MCF7 cells assessed as all-trans retinoic acid metabolism; assay type: ADME, cell-based
T1 sequence (O43174 whole entry): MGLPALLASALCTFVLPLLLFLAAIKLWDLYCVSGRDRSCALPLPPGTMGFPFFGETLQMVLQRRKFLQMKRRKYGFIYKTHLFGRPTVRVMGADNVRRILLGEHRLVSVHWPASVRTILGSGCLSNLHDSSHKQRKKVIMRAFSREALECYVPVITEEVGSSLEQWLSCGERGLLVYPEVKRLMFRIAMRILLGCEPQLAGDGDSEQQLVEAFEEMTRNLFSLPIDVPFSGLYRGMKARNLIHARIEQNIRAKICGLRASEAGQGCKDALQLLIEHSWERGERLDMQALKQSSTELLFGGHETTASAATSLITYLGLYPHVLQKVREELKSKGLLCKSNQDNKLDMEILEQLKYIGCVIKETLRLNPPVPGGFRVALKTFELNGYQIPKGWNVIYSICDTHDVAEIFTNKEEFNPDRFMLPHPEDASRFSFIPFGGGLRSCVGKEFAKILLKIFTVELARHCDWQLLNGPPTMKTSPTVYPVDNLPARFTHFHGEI
In short: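 Seeded 2.5 × 10^5 per well and allowed 24 h to adhere, then washed with PBS. Fresh medium with inhibitor in acetonitrile plus atRA (final 1 × 10^-7 M, 0.1 μCi [3H]-atRA), 9 h at 37 °C in the dark, duplicate. Stopped with 1% acetic acid. Metabolites separated by radio-HPLC on C18. IC50 is the average of two experiments.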

Compound	IC50 (Liver microsomes) [µM]	IC50 (Cytochrome P450 26A1) [µM]	Activity (Liver microsomes; Microsome)
CCC(CC)[C@H](c1ccc(Nc2nc3ccccc3s2)cc1)n1cncn1	9	0.005	
COc1ccc2c(c1)CCC(Cc1ccccc1C)C2=O (configuration not stated)	1.8	20	
O=C1/C(=C/c2ccc(O)cc2)CCc2cc(O)ccc21	> 20	9	
O=C1/C(=C/c2ccccc2-c2ccccc2)CCc2cc(O)ccc21	> 20	20	
O=C1c2ccc(O)cc2CCC1Cc1ccc(-c2ccccc2)cc1 (configuration not stated)	0.8	10	
COc1ccc2c(c1)CCC(Cc1cc(C(F)(F)F)ccc1C(F)(F)F)C2=O (configuration not stated)	18	50	
CN(C)c1ccc(/C=C2\CCc3cc(O)ccc3C2=O)cc1	> 20	50	
O=C1c2ccc(O)cc2CCC1Cc1ccccc1-c1ccccc1 (configuration not stated)	0.5	10	
COc1ccc2c(c1)CCC(Cc1ccc(O)cc1)C2 (configuration not stated)	2.2	25	
COc1ccc2c(c1)CC/C(=C\c1ccc(O)cc1)C2=O	> 20	7	
CC(=O)N1CCN(c2ccc(OCC3COC(Cn4ccnc4)(c4ccc(Cl)cc4Cl)O3)cc2)CC1 (configuration not stated) [KETOCONAZOLE]	18		
COc1ccc2c(c1)CC/C(=C\c1ccccc1Br)C2=O	> 20	9	
Nc1ccc(CC2CCc3cc(O)ccc3C2=O)cc1 (single isomer, unassigned; (-))	10.2	39	
COc1ccc2c(c1)CC/C(=C\c1cc(C(F)(F)F)ccc1C(F)(F)F)C2=O	> 20	50	
O=C1/C(=C/c2ccccc2Br)CCc2cc(O)ccc21	2.4	20	
Nc1ccc(CC2CCc3cc(O)ccc3C2=O)cc1 (single isomer, unassigned; (+))	17.6	43	
COc1ccc2c(c1)CCC(Cc1ccc(O)cc1)C2=O (configuration not stated)	0.4	5	
O=C1/C(=C/c2ccc(-c3ccccc3)cc2)CCc2cc(O)ccc21	> 20	50	
COc1ccc2c(c1)CC/C(=C\c1ccccc1C)C2=O	> 20	20	
CN(C)c1ccc(CC2CCc3cc(O)ccc3C2=O)cc1 (configuration not stated)	1.2	25	
O=C1c2ccc(O)cc2CCC1Cc1ccc(O)cc1 (configuration not stated)	1.5	20	
Clc1cccc(C(c2ccc3[nH]cnc3c2)n2ccnc2)c1 (configuration not stated)			Active
